Screening data from PubChem.
TNF necrop inh – TNF-alpha cell death inhibition in Jurkat FADD-/- cells; Jurkat FADD-/- TNF necroptosis rescue, ATP luminescence, 24 h; 0 = TNF only, 100 = no-TNF cells; activation (protection from cell death), % at 10 µM; 220,000 compounds, 0.068% hits; AID 463075;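 active = activation, meaning protection from cell death, of at least 50% relative to plate controls; inactive = activation below 50%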;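 also: necroptosis triggered by 40 ng/mL TNF-alpha added together with compound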
Hck-Nef inh – human Hck-Nef kinase inhibition | P08631 | inhibition, % at 20 µM | Recombinant Hck-YEEI plus Nef, Z-Lyte FRET kinase assay | AID 463187 | 220,000 compounds, 0.68% hits;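 active = Hck-Nef kinase inhibition above about 50%, limit read from the data; inactive = inhibition below that limit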
Target sequence (P08631 whole entry, looked up): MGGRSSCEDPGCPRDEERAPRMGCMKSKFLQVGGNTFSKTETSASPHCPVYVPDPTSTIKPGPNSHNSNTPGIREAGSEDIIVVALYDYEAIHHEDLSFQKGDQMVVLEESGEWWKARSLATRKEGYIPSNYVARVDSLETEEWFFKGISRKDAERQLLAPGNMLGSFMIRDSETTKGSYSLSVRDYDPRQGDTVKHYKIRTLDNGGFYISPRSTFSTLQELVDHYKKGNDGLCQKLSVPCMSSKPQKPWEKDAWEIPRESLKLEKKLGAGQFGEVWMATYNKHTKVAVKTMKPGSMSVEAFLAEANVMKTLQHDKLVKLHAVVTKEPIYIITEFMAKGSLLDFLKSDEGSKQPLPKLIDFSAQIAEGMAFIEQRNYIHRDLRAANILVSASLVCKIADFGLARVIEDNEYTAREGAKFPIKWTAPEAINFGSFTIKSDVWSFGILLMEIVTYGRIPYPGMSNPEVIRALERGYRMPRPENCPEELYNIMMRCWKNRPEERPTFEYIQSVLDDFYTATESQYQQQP
Runt-CBFb FRET – inhibitors of human RUNX1 Runt domain binding to CBFb | Q01196+Q13951 | Cerulean-Runt/Venus-CBFb FRET ratio 530/480, 1 h | inhibition, % at 20 µM | 220,000 compounds, 0.46% hits | AID 1496;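 active = inhibition over about 50% at 20 µM in the single-dose screen, limit read from the data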
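Reagent – Venus-CBFb binding partner, 100 nM · Assay system – Cerulean-tagged RUNX1 Runt domain (FRET donor) fusion protein · Input – 100 nM per protein · Incubation – two 1 h room-temperature incubations shielded from light · Measured by – FRET fluorescence · Medium – Tris buffer pH 7.5 with salts and BSA · Benchmarks – unlabeled CBFb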
L929 necroptosis – L929 zVAD cell death inhibition; 220,000 compounds, 0.38% hits; L929 zVAD necroptosis rescue, ATP luminescence, 24 h; with zVAD 60 µM; AID 1377; viability rescue, % at 10 µM;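 active = activation, scaled between plate controls, above about 75%, limit read from the data; inactive = activation under that limit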
RanGTP-Imp inh – disruptors of Ran-importin-beta complex formation – biochemical, FRET, CFP-Ran, YFP-importin-beta, homogeneous, primary screen; cell-free CFP-Ran/YFP-importin-beta FRET ratio; inhibition, % (concentration not given with the values); 300,000 compounds, 1.1% hits; AID 2216;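 active = more than half of the replicate wells show a fall in the fluorescence ratio signal beyond about 16%, limit read from the data, passing the limit was not always enough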
Runt-SMMHC FRET – Runt domain-CBFb-SMMHC interaction inhibition; inhibition, % at 20 µM; 220,000 compounds, 0.74% hits; Q01196+Q13951; AID 1434; Cerulean-Runt/Venus-CBFb-SMMHC FRET ratio 530/480, 1 h;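 active = mean inhibition across duplicate retests at 20 µM reaching about 50%, limit read from the data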;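 also: inhibitors lower the FRET ratio by blocking Runt binding to CBFb-SMMHC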
A number is an active result; – = inactive; ? = inconclusive; · = no result given. A selection: hits, their analogues and other compounds. The true share with any hit is near 2.1%.

SMILES	TNF necrop inh	Hck-Nef inh	Runt-CBFb FRET	L929 necroptosis	RanGTP-Imp inh	Runt-SMMHC FRET
CN1/C(=C/C(=O)c2cccs2)Sc2ccccc21	–	–	–	–	–	82.9
COc1ccccc1N1N=C(c2ccc([N+](=O)[O-])cc2)CC1c1ccccc1 (stereo unspecified)	·	·	·	·	–	·
N#Cc1ccsc1NC(=O)C1CC(=O)N(Cc2ccccc2)C1 (stereo unspecified)	·	·	·	·	–	·
COc1ccc(C(C(=O)NC2CCCC2)N(Cc2cccnc2)C(=O)c2snc(C(N)=O)c2N)cc1 (stereo unspecified)	·	·	·	·	–	·
O=C(CCC(F)(F)F)N1CCCC(N2CCN(c3cccc(Cl)c3)CC2)C1 (stereo unspecified)	·	·	·	·	–	·
O=Cc1ccc(-c2cc(Cl)ccc2Cl)[nH]1	–	–	–	–	–	–
CCN(CC)c1ccc2cc(/C(N)=N/NC(=O)c3cccs3)c(=O)oc2c1	–	–	–	–	159	–
CCn1cc(Br)c(C(=O)Nc2ccc(Cl)c(Cl)c2)n1	–	–	–	–	57	–
COc1ccnc(-n2cccc2/C=N/O)c1C#N	–	–	–	–	–	–
O=C1c2ccccc2C(=O)N1CCc1nc2ccccc2c(=O)n1CCCn1ccnc1	–	–	–	–	25	–
COC(=O)C1=CN(C(C)C)C=C(C(=O)OC)C1c1cc2c(cc1Br)OCO2	–	–	–	–	30.2	118.5
COc1ccccc1-n1c([S-])c(C(=O)Nc2ccccc2C(F)(F)F)[n+]2ccc(C(=O)NCCO)cc12	–	–	–	–	19.8	–
Cc1cc2oc(=O)cc(Cn3ccnc3)c2cc1Cl	·	·	·	·	–	·
CN1OCC(S(=O)(=O)c2ccccc2)C1c1ccccc1 (stereo unspecified)	–	–	–	–	35	–
CCOC(=O)c1cc(-c2ccccc2)nc2nc(N(CC)CC)sc12	·	·	·	·	45	·
Cc1ccc(S(=O)(=O)/C(C#N)=C/c2c(N3CCC(C(N)=O)CC3)nc3ccccn3c2=O)cc1	–	–	–	–	34.2	–
COc1ccc(-c2cc(-c3ccco3)[nH]c(=O)c2C#N)cc1	–	–	–	–	–	86
Cc1c(/C(O)=C2\C(=O)C(=O)N(CCN(C)C)C2c2ccccc2)cnn1-c1ccccc1 (stereo unspecified)	–	–	–	–	–	–
O=C(CSc1ccc(Cl)cc1)N1N=CCC1c1ccccc1 (stereo unspecified)	100	–	–	–	–	–
COc1cccc2cc(C(=O)OCC(=O)NCc3ccc4c(c3)OCO4)c(=O)oc12	–	–	–	–	–	–
O=C(Nc1ccc(F)c(Cl)c1)Nc1ccc(Cl)cn1	–	–	–	–	–	–
CCCCNC(=O)C1c2ccccc2Oc2ccccc21	–	–	–	–	22	–
COc1ccc(CCn2c(N)c(S(=O)(=O)c3cccs3)c3nc4ccccc4nc32)cc1OC	–	–	·	–	–	–
CCCCN1C(=O)/C(=C2/Sc3ccc(OC)cc3N2CC)SC1=S	·	·	·	·	23	·
COC(=O)c1c(C(=O)OC)c(-c2ccc(F)cc2)n2c1CS(=O)(=O)C2	·	·	·	·	–	·
SMILES	TNF necrop inh	Hck-Nef inh	Runt-CBFb FRET	L929 necroptosis	RanGTP-Imp inh	Runt-SMMHC FRET
O=C(CC(=O)NC1CCCCC1)N/N=C/c1ccccc1[N+](=O)[O-]	·	·	·	·	–	·
CCOC(=O)c1cc2ccc3ccccc3c2oc1=O	·	·	·	·	73	·
CC(C)(C)OC(=O)N1CCCC1C(=O)NCCc1ccccc1 (stereo unspecified)	–	–	–	–	–	–
Cc1c(O)ccc2c(CC(=O)N[C@@H](Cc3ccc(O)cc3)C(=O)O)cc(=O)oc12	·	·	·	·	52	·
CN(C)c1ccc(/C=C(\NC(=O)c2ccccc2)C(=O)NCc2cccnc2)cc1	·	·	·	·	–	·
C/C(=N\Nc1nc(-c2cc(C)ccc2C)cs1)c1cc2ccccc2oc1=O	–	–	–	–	–	–
CN(C)c1nc2ccccc2n(C)c1=O	–	–	–	–	–	–
O=C(c1ccccc1)c1cnc[nH]1	–	–	–	–	–	–
CCn1nc(NC(=O)Cc2ccc(OC)cc2)c2cc3cc(C)ccc3nc21	–	–	–	–	19	–
Cc1ccc(C23CC4CC(CC(CC(=O)N5CCOCC5)(C4)C2)C3)cc1	–	–	–	–	25	–
COCCNC(=O)c1cc2cc3ccc(OC)cc3nc2o1	·	·	·	·	–	·
CC(C)(C)CC(C)(C)NC(=S)Nc1ccc2nc(-c3ccccn3)c(-c3ccccn3)nc2c1	–	–	–	–	–	–
CNc1sc(C(=O)c2cccs2)c(N)c1-c1nc2ccccc2s1	–	–	–	–	–	76.1
Cn1nc(-c2ccc(Cl)cc2)c2cc(C(=O)NCCN3CCOCC3)sc21	–	–	–	–	136.4	–
COC(C(=O)NNC(=O)Cc1ccc(Cl)cc1)c1ccccc1 (stereo unspecified)	–	–	–	–	–	–
Cc1ccsc1/C=N/Nc1nc2ccccc2s1	–	–	–	–	?	–
OCc1cc(-c2ccccn2)no1	·	·	·	·	–	·
CC(=O)c1ccc(/C=C/c2nc3ccccc3n2C)o1	–	–	–	–	–	81
CCCn1c(=N)c(C(=O)NC2CCCC2)cc2c(=O)n3cccc(C)c3nc21	–	187	–	–	198	83
C/C(=N\Nc1nc2ccccc2s1)c1cccs1	–	–	–	–	22	–
